Assay results taken from ChEMBL document CHEMBL1145477, “Activity of T-1106 in a hamster model of yellow Fever virus infection” (Antimicrob Agents Chemother, 2007).

Experiments:
Assay type in all cases: functional
Yellow fever virus [1] = assay: Antiviral activity against YFV Jimenez infected in Syrian golden hamster liver treated 4 hrs before viral challenge assessed as alanine aminotransferase at 50 mg/kg/day, ip bid for 8 days; details: route intraperitoneal
Procedure, shortened: (§1)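 YFV (Jimenez)-infected female hamsters were treated b.i.d. i.p. or p.o. Serum was drawn by ocular sinus at 6 dpi. ALT was read with a colorimetric kit adapted to microplates: substrate plus serum for 30 min at 37°C, then colour reagent and developer, absorbance at 505 nm. Values are IU/liter against saline controls.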

Yellow fever virus [2] = assay: Antiviral activity against YFV Jimenez infected in Syrian golden hamster assessed as serum alanine aminotransferase at 50 mg/kg, ip bid for 7 days; details: route intraperitoneal; procedure, shortened: as §1
Yellow fever virus [3] = assay: Antiviral activity against YFV Jimenez infected in Syrian golden hamster liver treated 4 hrs before viral challenge assessed as mean day to death at 50 mg/kg/day, ip bid for 8 days; details: route intraperitoneal
Yellow fever virus [4] = assay: Antiviral activity against YFV Jimenez infected in Syrian golden hamster assessed as weight change at 50 mg/kg, po bid for 7 days
Yellow fever virus [5] = assay: Antiviral activity against YFV Jimenez infected in Syrian golden hamster assessed as mean day to death after 21 days post-infection at 50 mg/kg, ip bid for 7 days; details: route intraperitoneal

NC(=O)c1ncn([C@@H]2O[C@H](CO)[C@@H](O)[C@H]2O)n1 [RIBAVIRIN]
Activity (Yellow fever virus [1]): 120 IU/L
Activity (Yellow fever virus [2]): 120 IU/L
Activity (Yellow fever virus [3]): 6 days
Activity (Yellow fever virus [4]): 1.3 g
Activity (Yellow fever virus [5]): 6 days
